Experimental data as given in article PMC6675461 (Bioorganic & medicinal chemistry, 2009).
Counter-ions that a name gives are not always drawn. Like-named read-outs stand apart in the source and are kept apart here.

Key:
[1] = test system: NCI-60 human tumor cell lines; test: NCI-60 human tumor cell line anticancer drug screen; assay type: cell-based; settings: read-out: GI50 range, all nine types of cancer cells
[2] = test system: three melanoma cell lines (B16-F1, A375, WM-164); test: SRB assay, average over melanoma cell lines and selectivity vs fibroblast; assay type: cell-based, human, mouse; settings: for IC50: Fibroblast
[3] = test system: four prostate cancer cell lines (DU 145, PC-3, LNCaP, PPC-1); test: SRB assay, average over prostate cancer cell lines and selectivity vs RH7777; assay type: cell-based, human; settings: for IC50: Homo sapiens, RH7777, read-out: Aver. (average IC50 of four prostate cells IC50s)
How it was run: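 The control line was LPL receptor-negative RH7777 in DMEM/10% FBS. The prostate IC50s were averaged. Selectivity = IC50 in RH7777 divided by the average tumor-cell IC50.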

WM-164 cells = test: SRB antiproliferative assay, WM-164 melanoma cells; assay type: cell-based, human; settings: read-out: IC50 ± SEM WM-164
How it was run: (§1)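 Melanoma lines (human A375, WM-164; mouse B16-F1) and human dermal fibroblasts were grown in DMEM with 5% FBS, 1% antibiotic/antimycotic and bovine insulin (5 μg/mL) at 37 °C, 5% CO2. Diastereomeric mixtures were applied over a wide concentration range for 48 h. Cells were then TCA-fixed (10%), washed, air-dried overnight and SRB-stained, with absorbance read at 560 nm. IC50 (50% growth inhibition versus untreated) was obtained by nonlinear regression.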

B16-F1 cells = test: SRB antiproliferative assay, B16-F1 melanoma cells; assay type: cell-based, mouse; settings: read-out: IC50 ± SEM B16-F1, 48 h, diastereomeric mixtures
How it was run: as §1

[4] = test system: Human dermal fibroblast cells; test: SRB assay, fibroblast control cells; assay type: cell-based; settings: read-out: IC50 ± SEM Fibroblast, 48 h, control cell line for melanoma
How it was run: as §1

A375 cells = test: SRB antiproliferative assay, A375 melanoma cells; assay type: cell-based, human; settings: read-out: IC50 ± SEM A375
How it was run: as §1

[5] = read-out: Aver. (average IC50 of three melanoma cells IC50s)
[6] = read-out: IC50 range over melanoma cell lines
[7] = SRB, 48 h, diastereomeric mixtures

SMILES	IC50 [2, 5] [µM]	IC50 [3] [µM]	also measured
CCCCCCCCCCCCCCCCCCNC(=O)[C@@H]1CSC(c2ccccc2)N1 (mixture of isomers) [Compound 1a, (2RS,4R)-2-Phenyl-thiazolidine-4-carboxylic acid octadecylamide]	11.6	6.9	GI50 [1]: 0.12 to 10.9 µM
CCCCCCCCCCCCCCCCCCNC(=O)[C@@H]1CSC(c2cc(OC)c(OC)c(OC)c2)N1 (mixture of isomers) [Compound 3aa, (2RS,4R)-2-(3,4,5-Trimethoxy-phenyl)-thiazolidine-4-carboxylic acid octadecylamide]	–	–	fold more potent than 1a against prostate cancer cells ([3]; from average IC50): 2.4 fold
CCCCCCCCCCCCCCCCCCNC(=O)[C@@H]1CSC(c2ccc(OC)c(OC)c2)N1 (mixture of isomers) [Compound 3ba, (2RS,4R)-2-(3,4-Dimethoxy-phenyl)-thiazolidine-4-carboxylic acid octadecylamide]	8	3.2	–
CCCCCCCCC/C=C/CCCCCCCNC(=O)[C@@H]1CSC(c2ccc(OC)c(OC)c2)N1 (mixture of isomers) [Compound 3bc, (2RS,4R)-2-(3,4-Dimethoxy-phenyl)-thiazolidine-4-carboxylic acid (E)-octadec-8-enylamide]	–	1.2	–
CCCCCCCCCCCCCCCCNC(=O)[C@@H]1CSC(c2ccccc2OC)N1 (mixture of isomers) [Compound 3ca, (2RS,4R)-2-(2-Methoxy-phenyl)-thiazolidine-4-carboxylic acid hexadecylamide]	3.2	4.8	–
CCCCCCCCCCCCCCCCNC(=O)[C@@H]1CSC(c2cccc(OC)c2)N1 (mixture of isomers) [Compound 3da, (2RS,4R)-2-(3-Methoxy-phenyl)-thiazolidine-4-carboxylic acid hexadecylamide]	2	0.7	–
CCCCCCCCCCCCCCCCNC(=O)[C@@H]1CSC(c2ccc(OC)cc2)N1 (mixture of isomers) [Compound 3ea, (2RS,4R)-2-(4-Methoxy-phenyl)-thiazolidine-4-carboxylic acid hexadecylamide]	1.6	1.6	–
CCCCCCCCCCCCCCCCNC(=O)[C@@H]1CSC(c2ccc(N(C)C)cc2)N1 (mixture of isomers) [Compound 3fa, (2RS,4R)-2-(4-Dimethylamino-phenyl)-thiazolidine-4-carboxylic acid hexadecylamide]	–	2.8	–
CCCCCCCCCCCCCCCCNC(=O)[C@@H]1CSC(c2ccccc2NC(C)=O)N1 (mixture of isomers) [Compound 3ga, (2RS,4R)-2-(2-Acetylamino-phenyl)-thiazolidine-4-carboxylic acid hexadecylamide]	7.1	3	–
CC(=O)Nc1ccc(C2N[C@H](C(=O)NC34CC5CC(CC(C5)C3)C4)CS2)cc1 (mixture of isomers) [Compound 3ib, (2RS,4R)-2-(4-Acetylamino-phenyl)-thiazolidine-4-carboxylic acid adamantan-1-ylamide]	120	–	–
CC(=O)Nc1ccc(C2N[C@H](C(=O)NC3C4CC5CC(C4)CC3C5)CS2)cc1 (mixture of isomers) [Compound 3ic, (2RS,4R)-2-(4-Acetylamino-phenyl)-thiazolidine-4-carboxylic acid adamantan-2-ylamide]	79.5	–	–
CC(=O)Nc1ccc(C2N[C@H](C(=O)Nc3ccc(-c4ccccc4)cc3)CS2)cc1 (mixture of isomers) [Compound 3if, (2RS,4R)-2-(4-Acetylamino-phenyl)-thiazolidine-4-carboxylic acid biphenyl-4-ylamide]	5.3	–	–
CCCCCCCCC#CCCCCCCCCCNC(=O)[C@@H]1CSC(c2ccc(NC(C)=O)cc2)N1 (mixture of isomers) [Compound 3ii, (2RS,4R)-2-(4-Acetylamino-phenyl)-thiazolidine-4-carboxylic acid nonadec-10-ynylamide]	–	1.7	–
CCCCCCCCCCCCCCCCNC(=O)[C@@H]1CSC(c2ccccc2)N1 (mixture of isomers) [Compound 3ja, (2RS,4R)-2-Phenyl-thiazolidine-4-carboxylic acid hexadecylamide]	–	–	IC50 [2, 6]: 0.7 to 2.1 µM
CCCCCCCCC/C=C\CCCCCCCNC(=O)[C@@H]1CSC(c2ccccc2)N1 (mixture of isomers) [Compound 3jb, (2RS,4R)-2-Phenyl-thiazolidine-4-carboxylic acid (Z)-octadec-8-enylamide]	4.4	1.7	–
CCCCCCCCC/C=C/CCCCCCCNC(=O)[C@@H]1CSC(c2ccccc2)N1 (mixture of isomers) [Compound 3jc, (2RS,4R)-2-Phenyl-thiazolidine-4-carboxylic acid (E)-octadec-8-enylamide]	5.9	–	IC50 (WM-164 cells; Homo sapiens, WM164, 48 h): 2.4 ± 0.2 µM
CCCCCCCCCCCCCCCCOC(=O)[C@@H]1CSC(c2ccc(NC(C)=O)cc2)N1 (mixture of isomers) [Compound 5, (2RS,4R)-2-(4-Acetylamino-phenyl)-thiazolidine-4-carboxylic acid hexadecyl ester]	29.5	–	–
CCCCCCCCCCCCCCCCNC[C@@H]1CSC(c2ccccc2)N1 (mixture of isomers) [Compound 8a, (2RS,4R)-Hexadecyl-(2-phenyl-thiazolidin-4-ylmethyl)-amine hydrochloride]	7.5	–	–
CCCCCCCCCCCCCCCCNC(=O)[C@@H]1CSC(c2ccc(N)cc2)N1 (mixture of isomers) [Compound 13b, (2RS,4R)-2-(4-Amino-phenyl)-thiazolidine-4-carboxylic acid hexadecylamide]	–	1.8	–
CCCCCCCCCCCCCCCCNC(=O)[C@@H]1CSC(c2ccc(NS(C)(=O)=O)cc2)N1 (mixture of isomers) [Compound 15a, (2RS,4R)-2-(4-Methanesulfonylaminophenyl)-thiazolidine-4-carboxylic acid hexadecylamide]	60.9	–	IC50 [2, 6]: 5.7 to 114 µM
CCCCCCCCCCCCCCCCNC(=O)[C@@H]1CSC(c2ccc(NC(N)=O)cc2)N1 (mixture of isomers) [Compound 15c, (2RS,4R)-2-(4-Ureido-phenyl)-thiazolidine-4-carboxylic acid hexadecylamide]	3.9	2	–
[NH2][Pt]([NH2])([Cl])[Cl] [CDDP, cisplatin, reference compound]	–	–	IC50 (B16-F1 cells): > 100 µM; Antiproliferative activity on melanoma cell lines, in words ([2]; reference compounds, in vitro): resistant; IC50 [4]: > 100 µM; IC50 (WM-164 cells; [7]): > 100 µM; IC50 (A375 cells; [7]): > 100 µM
CCCCCCCCC/C=C\CCCCCCCNC(=O)[C@@H]1CSC(c2cc(OC)c(OC)c(OC)c2)N1 (stereo partly drawn) [Compound 3ab, (2RS,4R)-2-(3,4,5-Trimethoxy-phenyl)-thiazolidine-4-carboxylic acid octadec-8-cis-enylamide]	2.8	1	–
CCCCCCCCC/C=C/CCCCCCCNC(=O)[C@@H]1CSC(c2cc(OC)c(OC)c(OC)c2)N1 (stereo partly drawn) [Compound 3ac, (2RS,4R)-2-(3,4,5-Trimethoxy-phenyl)-thiazolidine-4-carboxylic acid octadec-8-trans-enylamide]	2	0.8	–
CC(=O)Nc1ccc(C2N[C@H](C(=O)Nc3ccc4cc5ccccc5cc4c3)CS2)cc1 (some centres unmarked) [Compound 3ie]	3.4	1	–
CCCCCCCCCCCCCCCCNC(=O)[C@@H]1CSC(c2ccc(NC(=O)CCl)cc2)N1 (stereo partly drawn) [Compound 15b, (2RS,4R)-2-[4-(2-Chloro-acetylamino)-phenyl]-thiazoli-dine-4-carboxylic acid hexadecylamide]	39.8	1	IC50 [2, 6]: 5.7 to 114 µM
CCCCCCCCCCCCCCCCNC(=O)[C@@H](N)CSC [Compound 16a, (2R)-2-Amino-N-hexadecyl-3-methylsulfanyl-propion-amide]	–	–	IC50 [2, 6]: 12.9 to 14.4 µM
CCCCCCCCCCCCCCCCNC(=O)[C@@H](N)CSCc1ccccc1 [Compound 16c, (2R)-2-Amino-3-benzylsulfanyl-N-hexadecyl-propionamide]	–	–	IC50 [2, 6]: 12.8 to 15.1 µM
CCCCCCCCCCCCCCCCNC(=O)CNCc1ccc(NC(C)=O)cc1 [Compound 16d, 2-(4-Acetylamino-benzylamino)-N-hexadecyl-acetamide]	–	–	IC50 [2, 6]: 10.2 to 11.9 µM
CNC(=O)c1cc(Oc2ccc(NC(=O)Nc3ccc(Cl)c(C(F)(F)F)c3)cc2)ccn1 [Sorafenib, reference compound]	–	–	IC50 (A375 cells; Homo sapiens, A-375, 48 h): 5.4 ± 0.5 µM
